From article PMC9968502 (International Journal of Nanomedicine, 2023)
Values after ≈ are worked out from the molar mass of the structure shown.

Tests used:
[1] = Dissolution test in pH 1.2 and pH 6.8 buffers with 0.2% Tween 80; assay type: physicochemical; conditions: 0.2% Tween 80, 37 °C
How it was run: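 Crystalline compound or solid dispersion, each equivalent to 2 mg test compound, was stirred at 50 rpm and 37 °C in 100 mL phosphate buffer (pH 1.2 or pH 6.8, each with 0.2% Tween 80). Samples were taken at 5, 10, 20, 30, 60, 120, 180, 240 and 300 min, with medium replaced at 37 °C. Samples were filtered (0.45 µm) and analysed by the 424 nm HPLC method.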

[2] = Apparent solubility measurement in deionised water; assay type: physicochemical; conditions: 37 °C, thermodynamic from solid
How it was run: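 Excess crystalline test compound or its 1:10 solid dispersion was shaken in deionised water at 50 strokes/min and 37 °C for 24 h, then filtered (0.45 µm). Concentration was measured by HPLC: C18 column, 2% glacial acetic acid:methanol (23:77 v/v) at 1 mL/min, detection at 424 nm. Measured in triplicate.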

[3] = Particle size analysis of micelles by dynamic light scattering; assay type: physicochemical; conditions: in water, DLS
How it was run: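 Carrier glycoside alone or the solid dispersion powder was dispersed in deionised water and sonicated for 2 min. Volumetric size distribution was measured by dynamic light scattering, and the mean size was taken from 3 replicates.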

[4] = above the CMC, previous studies; ref [16–18]; cited from earlier work
[5] = ref [19], cited from earlier work

## COc1cc(/C=C/C(=O)CC(=O)/C=C/c2ccc(O)c(OC)c2)ccc1O [CUR, Curcumin]
[1]; pH 1.2 buffer, in 300 min
  CUR released: 22%
[1]; pH 6.8 buffer
  Dissolution rate (in words): slow dissolution rate
[2]
  solubility at 24 h: 0.25 µg/mL (≈ 0.679 µM)
[3]
  Micelle size (diameter): ~ 154 nm

## α-Glucosyl Stevia [Stevia-G]
[4]
  Aggregation number: 12

## COc1cc(C2Oc3cc([C@H]4Oc5cc(O)cc(O)c5C(=O)[C@@H]4O)ccc3OC2CO)ccc1O (stereo partly drawn) [silybin]
[5]
  Fold increment of silybin water solubility by Mog-V: 2000 fold
[5]; silybin alone
  Water solubility of silybin: 1 µg/mL
[5]; solid dispersion of silybin in Mog-V dissolved in water
  Water solubility of silybin with Mog-V: 2000 µg/mL

## α-Glycosyl Rutin [Rutin-G]
[4]
  Aggregation number: 4
